Experimental data taken from ChEMBL document CHEMBL2385057 (Bioorg Med Chem Lett, 2013).

Tested on: not listed separately
Assay: Half life in human liver microsomes
Assay type: ADME, Microsome

SMILES | half-life
COc1ccc(C2=Nc3c(C(C)(C)C)nn(CCO)c3C(=O)NC2)cc1-c1cnc(N(C)C)nc1 | 0.6 h
COc1ccc(C2=Nc3c(C(C)(C)C)nn(CCO)c3C(=O)NC2)cc1-c1cnc(N2CCCCC2)nc1 | 0.3 h
COc1ccc(C2=Nc3c(C(C)(C)C)nn(CCCO)c3C(=O)NC2)cc1-c1ccccc1SC | 0.85 h
COc1ccc(C2=Nc3c(C(C)(C)C)nn(CCCO)c3C(=O)NC2)cc1-c1ccccc1F | 0.8 h
COc1ccc(C2=Nc3c(C(C)(C)C)nn(CCCO)c3C(=O)NC2)cc1-c1ccc(C(=O)O)cc1 | 2 h
COc1ccc(-c2cc(C3=Nc4c(C(C)(C)C)nn(CCCO)c4C(=O)NC3)ccc2OC)cn1 | 2 h
COc1ccc(C2=Nc3c(C(C)(C)C)nn(CCCO)c3C(=O)NC2)cc1-c1cnc(N(C)C)cc1C | 0.7 h

Now from value to molecule:

half-life | SMILES
2 h | COc1ccc(C2=Nc3c(C(C)(C)C)nn(CCCO)c3C(=O)NC2)cc1-c1ccc(F)cc1F
1.37 h | COc1ccccc1-c1cc(C2=Nc3c(C(C)(C)C)nn(CCCO)c3C(=O)NC2)ccc1OC
1.02 h | COc1ccc(OC)c(-c2cc(C3=Nc4c(C(C)(C)C)nn(CCCO)c4C(=O)NC3)ccc2OC)c1
2 h | COc1ccc(-c2cc(C3=Nc4c(C(C)(C)C)nn(CCCO)c4C(=O)NC3)ccc2OC)c(OC)c1
2 h | COc1ncc(-c2cc(C3=Nc4c(C(C)(C)C)nn(CCCO)c4C(=O)NC3)ccc2OC)c(OC)n1

Target: cGMP-dependent 3',5'-cyclic phosphodiesterase (Homo sapiens, UniProt O00408)
Sequence (O00408 whole entry, the tested form may be a part): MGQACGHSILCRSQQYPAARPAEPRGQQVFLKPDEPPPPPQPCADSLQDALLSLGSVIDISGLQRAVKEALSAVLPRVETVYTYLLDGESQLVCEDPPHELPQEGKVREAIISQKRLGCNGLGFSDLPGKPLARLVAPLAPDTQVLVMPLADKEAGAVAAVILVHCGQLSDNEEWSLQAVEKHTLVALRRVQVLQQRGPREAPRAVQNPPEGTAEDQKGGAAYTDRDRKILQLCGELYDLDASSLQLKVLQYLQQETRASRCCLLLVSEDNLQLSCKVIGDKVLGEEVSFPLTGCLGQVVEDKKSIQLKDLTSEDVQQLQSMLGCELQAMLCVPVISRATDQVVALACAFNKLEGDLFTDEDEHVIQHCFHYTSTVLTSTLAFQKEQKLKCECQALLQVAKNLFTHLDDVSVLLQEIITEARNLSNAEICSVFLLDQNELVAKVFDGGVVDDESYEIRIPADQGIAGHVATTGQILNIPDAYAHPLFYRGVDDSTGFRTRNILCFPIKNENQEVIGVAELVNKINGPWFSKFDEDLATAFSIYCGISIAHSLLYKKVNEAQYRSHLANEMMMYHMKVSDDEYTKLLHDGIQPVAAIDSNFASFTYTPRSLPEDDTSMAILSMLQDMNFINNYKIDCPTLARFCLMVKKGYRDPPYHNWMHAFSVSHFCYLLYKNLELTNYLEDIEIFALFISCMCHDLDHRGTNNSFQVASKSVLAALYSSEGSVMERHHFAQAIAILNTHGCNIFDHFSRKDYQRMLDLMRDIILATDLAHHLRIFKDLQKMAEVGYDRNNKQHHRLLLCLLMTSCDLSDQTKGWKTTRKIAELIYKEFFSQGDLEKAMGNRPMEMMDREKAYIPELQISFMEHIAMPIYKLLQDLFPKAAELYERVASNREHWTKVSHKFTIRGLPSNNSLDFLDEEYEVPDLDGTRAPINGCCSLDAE
Assay: Inhibition of PDE2 catalytic domain (unknown origin)

SMILES | IC50
COc1ccc(C2=Nc3c(C(C)(C)C)nn(CCO)c3C(=O)NC2)cc1-c1cnc(N(C)C)nc1 | 2.5 nM
COc1ccc(C2=Nc3c(C(C)(C)C)nn(CCO)c3C(=O)NC2)cc1-c1cnc(N2CCCCC2)nc1 | 2.5 nM
COc1ccc(C2=Nc3c(C(C)(C)C)nn(CCCO)c3C(=O)NC2)cc1-c1ccccc1SC | 505 nM
COc1ccc(C2=Nc3c(C(C)(C)C)nn(CCCO)c3C(=O)NC2)cc1-c1ccccc1F | 586 nM
COc1ccc(C2=Nc3c(C(C)(C)C)nn(CCCO)c3C(=O)NC2)cc1-c1ccc(C(=O)O)cc1 | 40 nM
COc1ccc(-c2cc(C3=Nc4c(C(C)(C)C)nn(CCCO)c4C(=O)NC3)ccc2OC)cn1 | 70 nM
COc1ccc(C2=Nc3c(C(C)(C)C)nn(CCCO)c3C(=O)NC2)cc1-c1cnc(N(C)C)cc1C | 18 nM

Second part, the molecule after the results:

IC50 | SMILES
483 nM | COc1ccc(C2=Nc3c(C(C)(C)C)nn(CCCO)c3C(=O)NC2)cc1-c1ccc(F)cc1F
156 nM | COc1ccccc1-c1cc(C2=Nc3c(C(C)(C)C)nn(CCCO)c3C(=O)NC2)ccc1OC
46 nM | COc1ccc(OC)c(-c2cc(C3=Nc4c(C(C)(C)C)nn(CCCO)c4C(=O)NC3)ccc2OC)c1
14 nM | COc1ccc(-c2cc(C3=Nc4c(C(C)(C)C)nn(CCCO)c4C(=O)NC3)ccc2OC)c(OC)c1
7 nM | COc1ncc(-c2cc(C3=Nc4c(C(C)(C)C)nn(CCCO)c4C(=O)NC3)ccc2OC)c(OC)n1

Target: 3',5'-cyclic-AMP phosphodiesterase 4B (Homo sapiens, UniProt Q07343)
Sequence (Q07343 whole entry, the tested form may be a part): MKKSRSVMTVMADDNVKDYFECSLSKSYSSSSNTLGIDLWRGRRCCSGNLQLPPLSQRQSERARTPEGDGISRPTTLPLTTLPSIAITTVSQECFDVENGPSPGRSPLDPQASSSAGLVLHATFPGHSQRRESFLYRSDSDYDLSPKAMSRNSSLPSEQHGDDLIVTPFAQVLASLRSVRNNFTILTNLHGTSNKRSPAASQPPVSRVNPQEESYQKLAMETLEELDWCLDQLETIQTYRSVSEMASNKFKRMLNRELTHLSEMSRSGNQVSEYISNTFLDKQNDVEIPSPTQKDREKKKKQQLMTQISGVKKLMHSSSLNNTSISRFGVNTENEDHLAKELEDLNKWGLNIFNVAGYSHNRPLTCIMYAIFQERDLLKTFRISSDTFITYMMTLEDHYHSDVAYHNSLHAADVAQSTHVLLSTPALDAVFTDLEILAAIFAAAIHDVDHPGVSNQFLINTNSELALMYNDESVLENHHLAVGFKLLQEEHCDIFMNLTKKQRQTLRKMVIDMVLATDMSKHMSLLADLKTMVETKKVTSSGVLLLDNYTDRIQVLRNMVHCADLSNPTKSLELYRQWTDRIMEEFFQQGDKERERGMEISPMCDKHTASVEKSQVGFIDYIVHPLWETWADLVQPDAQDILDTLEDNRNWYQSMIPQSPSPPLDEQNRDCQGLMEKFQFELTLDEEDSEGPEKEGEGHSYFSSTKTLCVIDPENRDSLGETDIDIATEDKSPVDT
Assay: Inhibition of PDE4B catalytic domain (unknown origin)
Summary of the method: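 Each IC50 is the mean of at least two independent determinations. Each curve had 10 half-log dilutions, centred near the 50% inhibition level, with each point run in duplicate.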

SMILES | IC50
COc1ccc(C2=Nc3c(C(C)(C)C)nn(CCO)c3C(=O)NC2)cc1-c1cnc(N(C)C)nc1 | 695 nM
COc1ccc(C2=Nc3c(C(C)(C)C)nn(CCO)c3C(=O)NC2)cc1-c1cnc(N2CCCCC2)nc1 | 353 nM
COc1ccc(C2=Nc3c(C(C)(C)C)nn(CCCO)c3C(=O)NC2)cc1-c1ccccc1SC | 100000 nM
COc1ccc(C2=Nc3c(C(C)(C)C)nn(CCCO)c3C(=O)NC2)cc1-c1ccccc1F | 8160 nM
COc1ccc(C2=Nc3c(C(C)(C)C)nn(CCCO)c3C(=O)NC2)cc1-c1ccc(C(=O)O)cc1 | 27000 nM
COc1ccc(-c2cc(C3=Nc4c(C(C)(C)C)nn(CCCO)c4C(=O)NC3)ccc2OC)cn1 | 6190 nM
COc1ccc(C2=Nc3c(C(C)(C)C)nn(CCCO)c3C(=O)NC2)cc1-c1cnc(N(C)C)cc1C | 5660 nM

Now from value to molecule:

IC50 | SMILES
100000 nM | COc1ccc(C2=Nc3c(C(C)(C)C)nn(CCCO)c3C(=O)NC2)cc1-c1ccc(F)cc1F
2070 nM | COc1ccccc1-c1cc(C2=Nc3c(C(C)(C)C)nn(CCCO)c3C(=O)NC2)ccc1OC
8110 nM | COc1ccc(OC)c(-c2cc(C3=Nc4c(C(C)(C)C)nn(CCCO)c4C(=O)NC3)ccc2OC)c1
100000 nM | COc1ccc(-c2cc(C3=Nc4c(C(C)(C)C)nn(CCCO)c4C(=O)NC3)ccc2OC)c(OC)c1
1920 nM | COc1ncc(-c2cc(C3=Nc4c(C(C)(C)C)nn(CCCO)c4C(=O)NC3)ccc2OC)c(OC)n1
